ChEMBL document CHEMBL1828620, “Synthesis of novel 6-phenyl-2,4-disubstituted pyrimidine-5-carbonitriles as potential antimicrobial agents” (2011)
In brackets after ≈: the same amount, converted by molar mass.

Tests used:
Assay type in all cases: functional
Staphylococcus aureus [1] = assay: Antimicrobial activity against Staphylococcus aureus IFO 3060 at 200 ug/disc after 24 hrs by agar disc diffusion method; details: IFO 3060, 24 h, read-out: DIZ
Outline: (§1)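 Agar disc diffusion: sterile 8 mm filter-paper discs moistened with compound solution in DMSO, placed on agar plates each pre-inoculated with one organism; plates held at 37 °C; growth inhibition zone diameter measured after 24 h (bacteria) or 48 h (C. albicans).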

Bacillus subtilis [2] = assay: Antimicrobial activity against Bacillus subtilis IFO 3007 at 200 ug/disc after 24 hrs by agar disc diffusion method; details: IFO 3007, 24 h, read-out: DIZ; outline: as §1
Pseudomonas aeruginosa [3] = assay: Antimicrobial activity against Pseudomonas aeruginosa IFO 3448 at 200 ug/disc after 24 hrs by agar disc diffusion method; details: IFO 3448, 24 h, read-out: DIZ; outline: as §1
Escherichia coli [4] = assay: Antimicrobial activity against Escherichia coli IFO 3301 at 200 ug/disc after 24 hrs by agar disc diffusion method; details: IFO 3301, 24 h, read-out: DIZ; outline: as §1
Candida albicans = assay: Antifungal activity against Candida albicans IFO 0583 at 200 ug/disc after 48 hrs by agar disc diffusion method; details: IFO 0583, 48 h, read-out: DIZ; outline: as §1
Micrococcus luteus [5] = assay: Antimicrobial activity against Micrococcus luteus IFO 3232 at 200 ug/disc after 24 hrs by agar disc diffusion method; details: IFO 3232, 24 h, read-out: DIZ; outline: as §1
Bacillus subtilis [6] = assay: Antimicrobial activity against Bacillus subtilis IFO 3007 after 24 hrs by two fold serial dilution method
Staphylococcus aureus [7] = assay: Antimicrobial activity against Staphylococcus aureus IFO 3060 after 24 hrs by two fold serial dilution method
Micrococcus luteus [8] = assay: Antimicrobial activity against Micrococcus luteus IFO 3232 at 100 ug/disc after 24 hrs by agar disc diffusion method; outline: as §1
Pseudomonas aeruginosa [9] = assay: Antimicrobial activity against Pseudomonas aeruginosa IFO 3448 at 100 ug/disc after 24 hrs by agar disc diffusion method; outline: as §1
Pseudomonas aeruginosa [10] = assay: Antimicrobial activity against Pseudomonas aeruginosa IFO 3448 after 24 hrs by two fold serial dilution method
Micrococcus luteus [11] = assay: Antimicrobial activity against Micrococcus luteus IFO 3232 after 24 hrs by two fold serial dilution method
Staphylococcus aureus [12] = assay: Antimicrobial activity against Staphylococcus aureus IFO 3060 at 100 ug/disc after 24 hrs by agar disc diffusion method; outline: as §1
Bacillus subtilis [13] = assay: Antimicrobial activity against Bacillus subtilis IFO 3007 at 100 ug/disc after 24 hrs by agar disc diffusion method; outline: as §1
Escherichia coli [14] = assay: Antimicrobial activity against Escherichia coli IFO 3301 at 100 ug/disc after 24 hrs by agar disc diffusion method; outline: as §1
Escherichia coli [15] = assay: Antimicrobial activity against Escherichia coli IFO 3301 after 24 hrs by two fold serial dilution method

Row | Compound | zone of inhibition at 200 µg/disc (Staphylococcus aureus [1]) | zone of inhibition at 200 µg/disc (Bacillus subtilis [2]) | zone of inhibition at 200 µg/disc (Pseudomonas aeruginosa [3]) | zone of inhibition at 200 µg/disc (Escherichia coli [4]) | zone of inhibition at 200 µg/disc (Candida albicans) | zone of inhibition at 200 µg/disc (Micrococcus luteus [5]) | MIC (Bacillus subtilis [6]; IFO 3007, 24 h) | MIC (Staphylococcus aureus [7]; IFO 3060, 24 h) | also measured
1 | N#Cc1c(Sc2ccccc2)nc(SCc2ccc(Cl)cc2)nc1-c1ccccc1 | 12 mm | 14 mm | < 10 mm | < 10 mm | < 10 mm | 12 mm |  |  | 
2 | CCOCCSc1nc(-c2ccccc2)c(C#N)c(=O)[nH]1 | 21 mm | 24 mm | 11 mm | 14 mm | < 10 mm | 17 mm | 4 µg/mL (≈ 13.3 µM) | 4 µg/mL (≈ 13.3 µM) | 
3 | N#Cc1c(-c2ccccc2)nc(SCc2ccccc2)[nH]c1=O | 16 mm | 17 mm | < 10 mm | < 10 mm | < 10 mm | 16 mm |  |  | 
4 | CSCCSc1nc(-c2ccccc2)c(C#N)c(=O)[nH]1 | 16 mm | 18 mm | 18 mm | 21 mm | 14 mm | 15 mm | 8 µg/mL (≈ 26.4 µM) |  | 
5 | CC1(C)S[C@@H]2[C@H](NC(=O)[C@H](N)c3ccccc3)C(=O)N2[C@H]1C(=O)O.O.O.O [AMPICILLIN TRIHYDRATE] |  |  |  |  |  |  | 0.5 µg/mL | 2 µg/mL | zone of inhibition at 100 µg/disc (Micrococcus luteus [8]; IFO 3232, 24 h, read-out: DIZ): 19 mm; zone of inhibition at 100 µg/disc (Pseudomonas aeruginosa [9]; IFO 3448, 24 h, read-out: DIZ): 17 mm; MIC (Pseudomonas aeruginosa [10]; IFO 3448, 24 h): 2 µg/mL; MIC (Micrococcus luteus [11]; IFO 3232, 24 h): 2 µg/mL; zone of inhibition at 100 µg/disc (Staphylococcus aureus [12]; IFO 3060, 24 h, read-out: DIZ): 23 mm; zone of inhibition at 100 µg/disc (Bacillus subtilis [13]; IFO 3007, 24 h, read-out: DIZ): 21 mm; zone of inhibition at 100 µg/disc (Escherichia coli [14]; IFO 3301, 24 h, read-out: DIZ): 17 mm
6 | N#Cc1c(-c2ccccc2)nc(SCc2ccc(F)cc2)[nH]c1=O | 22 mm | 26 mm | 14 mm | 18 mm | < 10 mm | 21 mm | 2 µg/mL (≈ 5.93 µM) | 4 µg/mL (≈ 11.9 µM) | MIC (Escherichia coli [15]; IFO 3301, 24 h): 8 µg/mL (≈ 23.7 µM); MIC (Micrococcus luteus [11]; IFO 3232, 24 h): 4 µg/mL (≈ 11.9 µM)
7 | N#Cc1c(-c2ccccc2)nc(SCc2ccc([N+](=O)[O-])cc2)[nH]c1=O | 14 mm | 17 mm | < 10 mm | 12 mm | < 10 mm | 13 mm |  |  | 
8 | N#Cc1c(Nc2ccc(F)cc2)nc(SCc2ccc(Cl)cc2)nc1-c1ccccc1 | 16 mm | 18 mm | < 10 mm | < 10 mm | < 10 mm | 19 mm | 1 µg/mL (≈ 2.24 µM) | 2 µg/mL (≈ 4.47 µM) | MIC (Micrococcus luteus [11]; IFO 3232, 24 h): 4 µg/mL (≈ 8.95 µM)
9 | Cc1cccc(Sc2nc(SCc3ccc(Cl)cc3)nc(-c3ccccc3)c2C#N)c1 | < 10 mm | < 10 mm | < 10 mm | < 10 mm | < 10 mm | < 10 mm |  |  | 
10 | GENTAMICIN SULFATE |  |  |  |  |  |  |  |  | MIC (Escherichia coli [15]): 0.5 µg/mL; inhibition zone (IZ) (Micrococcus luteus [8]): 18 mm; inhibition zone (IZ) (Pseudomonas aeruginosa [9]): 19 mm; MIC (Bacillus subtilis [6]): 2 µg/mL; MIC (Pseudomonas aeruginosa [10]): 1 µg/mL; MIC (Staphylococcus aureus [7]): 2 µg/mL; MIC (Micrococcus luteus [11]): 2 µg/mL; inhibition zone (IZ) (Staphylococcus aureus [12]): 26 mm; inhibition zone (IZ) (Bacillus subtilis [13]): 25 mm; inhibition zone (IZ) (Escherichia coli [14]): 20 mm
11 | Cc1ccccc1Sc1nc(SCc2ccc(Cl)cc2)nc(-c2ccccc2)c1C#N | < 10 mm | < 10 mm | < 10 mm | < 10 mm | < 10 mm | < 10 mm |  |  | 
12 | Cc1ccc(Sc2nc(SCc3ccc(Cl)cc3)nc(-c3ccccc3)c2C#N)cc1 | 14 mm | 13 mm | < 10 mm | < 10 mm | < 10 mm | 11 mm |  |  | 
13 | N#Cc1c(O)nc(SCc2ccc(Cl)cc2)nc1-c1ccccc1 | 20 mm | 19 mm | 12 mm | 14 mm | < 10 mm | 19 mm | 8 µg/mL (≈ 22.6 µM) | 8 µg/mL (≈ 22.6 µM) | MIC (Micrococcus luteus [11]; IFO 3232, 24 h): 8 µg/mL (≈ 22.6 µM)
14 | N#Cc1c(Nc2cccc(C(F)(F)F)c2)nc(SCc2ccc(Cl)cc2)nc1-c1ccccc1 | 14 mm | 14 mm | < 10 mm | < 10 mm | < 10 mm | 11 mm |  |  | 
15 | N#Cc1c(Cl)nc(SCc2ccc(Cl)cc2)nc1-c1ccccc1 | 24 mm | 26 mm | 14 mm | 16 mm | 12 mm | 18 mm |  |  | 
16 | N#Cc1c(Nc2ccc(C(F)(F)F)cc2)nc(SCc2ccc(Cl)cc2)nc1-c1ccccc1 | 15 mm | 17 mm | < 10 mm | < 10 mm | < 10 mm | 13 mm |  |  | 
17 | N#Cc1c(-c2ccccc2)nc(SCOCc2ccccc2)[nH]c1=O | 14 mm | 16 mm | < 10 mm | < 10 mm | < 10 mm | 13 mm |  |  | 
18 | COCCSc1nc(-c2ccccc2)c(C#N)c(=O)[nH]1 | 18 mm | 22 mm | 10 mm | 12 mm | < 10 mm | 17 mm | 2 µg/mL (≈ 6.96 µM) | 8 µg/mL (≈ 27.8 µM) | 
19 | N#Cc1c(-c2ccccc2)nc(SCc2ccc([N+](=O)[O-])o2)[nH]c1=O | 33 mm | 28 mm | 21 mm | 22 mm | 11 mm | 24 mm | 1 µg/mL (≈ 2.82 µM) | 0.5 µg/mL (≈ 1.41 µM) | MIC (Escherichia coli [15]; IFO 3301, 24 h): 2 µg/mL (≈ 5.64 µM); MIC (Pseudomonas aeruginosa [10]; IFO 3448, 24 h): 4 µg/mL (≈ 11.3 µM); MIC (Micrococcus luteus [11]; IFO 3232, 24 h): 1 µg/mL (≈ 2.82 µM)
20 | N#Cc1c(Nc2ccccc2C(F)(F)F)nc(SCc2ccc(Cl)cc2)nc1-c1ccccc1 | 12 mm | 12 mm | < 10 mm | < 10 mm | < 10 mm | 10 mm |  |  | 
21 | CCSCCSc1nc(-c2ccccc2)c(C#N)c(=O)[nH]1 | 12 mm | 16 mm | 14 mm | 16 mm | 12 mm | 12 mm |  |  | 
